# Publication PMC248471 (Biological Procedures Online, 2003)
# Like-named read-outs stand apart in the source and are kept apart here. No end group written: not given here.
# What was measured:
# [1] = biological target: T1, recombinant human HSP72 (Homo sapiens, UniProt P0DMV8); experiment: BIAcore SPR kinetic analysis of peptide binding to immobilized HSP72; conditions: pH 7.4, read-out: ka (on rate)
# Method in brief: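 Recombinant human HSP72 dialysed into 10 mM sodium acetate pH 5.0 and covalently coupled to a CM5 chip at about 10,000 RU. Peptides were dissolved in running buffer (HBS-P pH 7.4, 2.5 mM Mg acetate, 2.5 mM ATP) and injected at 25 to 200 μM. Sensorgrams were reference-channel subtracted without regeneration, then globally fitted to a 1:1 Langmuir model and judged by Chi2 and residuals.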
# [2] = biological target: T1, recombinant human HSP72; experiment: BIAcore SPR peptide binding to high-density immobilized HSP72; conditions: for binding to HSP72 (sensorgram pattern): 1 mM peptide, high HSP72 immobilization density (20,000 RU), data not shown, see reference [15]
# [3] = system: MV RNP (parent Ed-MV and 4D variant); format: cell-based, measles virus; conditions: recombinant virus with 4D-substituted motif; unpublished data
# [4] = system: CDV transcription and genome replication; experiment: CDV viral transcription and genome replication, HSP72 responsiveness; format: cell-based, canine distemper virus (Onderstepoort strain); conditions: Onderstepoort CDV N protein (YSDKELL); unpublished observation
# [5] = system: viral RNP transcriptional activity; conditions: ATP-dependent association with CDV and MV RNP; ref [10]-[13]; cited from earlier work
# [6] = system: MV transcription and genomic replication; conditions: ref [15], cited from earlier work
# [7] = system: IgG; experiment: BIAcore SPR peptide binding to irrelevant ligand; conditions: irrelevant ligand IgG immobilized; data not shown, see reference [15]
# [8] = system: MV RNP-HSP72 interaction; experiment: Peptide competitive inhibition of MV RNP-HSP72 interaction; format: binding, human HSP72; measles virus RNP
# T1 sequence (P0DMV8 whole entry): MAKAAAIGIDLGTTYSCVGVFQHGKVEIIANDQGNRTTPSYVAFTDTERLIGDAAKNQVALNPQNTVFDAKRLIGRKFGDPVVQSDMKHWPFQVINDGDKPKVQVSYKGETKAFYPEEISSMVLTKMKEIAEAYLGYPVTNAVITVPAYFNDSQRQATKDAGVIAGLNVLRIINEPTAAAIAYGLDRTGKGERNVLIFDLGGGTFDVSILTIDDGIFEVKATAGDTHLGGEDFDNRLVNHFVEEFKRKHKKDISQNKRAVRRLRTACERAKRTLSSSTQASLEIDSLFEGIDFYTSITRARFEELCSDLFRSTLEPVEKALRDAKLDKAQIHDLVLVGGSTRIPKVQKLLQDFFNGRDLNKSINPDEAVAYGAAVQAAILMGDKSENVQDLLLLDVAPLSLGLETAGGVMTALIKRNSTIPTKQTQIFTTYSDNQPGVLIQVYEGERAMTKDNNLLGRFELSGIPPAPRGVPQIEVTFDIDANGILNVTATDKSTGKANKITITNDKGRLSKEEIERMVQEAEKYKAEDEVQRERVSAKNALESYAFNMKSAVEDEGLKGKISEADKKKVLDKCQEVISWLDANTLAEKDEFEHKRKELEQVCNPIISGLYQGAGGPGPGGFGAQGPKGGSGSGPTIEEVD
compound,measurement,setting,value
"CC[C@H](C)[C@H](NC(=O)[C@@H]1CCCN1C(=O)[C@@H](NC(=O)[C@H](CC(=O)O)NC(=O)[C@@H](NC(=O)[C@@H](N)CC(=O)O)[C@@H](C)O)[C@@H](C)O)C(=O)N[C@H](C(=O)N[C@@H](Cc1ccc(O)cc1)C(=O)N[C@@H](CC(N)=O)C(=O)N[C@@H](CC(=O)O)C(=O)N[C@@H](CCCNC(=N)N)C(=O)N[C@@H](CC(N)=O)C(=O)N[C@@H](CC(C)C)C(=O)N[C@@H](CC(C)C)C(=O)N[C@@H](CC(=O)O)C(=O)O)C(C)C [N, DTDTPIVYNDRNLLD]",kon,[1],357 M⁻¹ s⁻¹
same,"dissociation rate from HSP72, faster in 2.5 mM than in 0.1 mM ATP","[2]; 400 μM N peptide, 20,000 RU HSP72, HBS-P, 2.5 mM magnesium acetate",3 times
"DTDTPIVYNDRDLLD [Peptide N4D, DTDTPIVYNDRDLLD]",kon,[1],7 M⁻¹ s⁻¹
"DTDTPIVYNDRDPLD [Peptide N3P4D, DTDTPIVYNDRDPLD]",kon,[1],14 M⁻¹ s⁻¹
HSP72: 72 kDa heat shock protein; major inducible member of the 70kDa family,functional HSP72 responsiveness of 4D virus variant,[3],loss of functional HSP72 responsiveness
same,HSP72 responsiveness in viral transcription and genome replication,[4],retains HSP72 responsiveness
same,effect of HSP72 association on RNP,[5],increased RNP transcriptional activity
same,stimulation of viral transcriptional activity (CAT reporter),"[6]; HSP72 added by transfection, wild type MV N",2-3 fold
same,response to HSP72 supplementation (CAT reporter),[6]; N protein with C-terminal 3P4D substitutions,lack a response
same,response to HSP72 supplementation (CAT reporter),[6]; N protein with C-terminal 4D substitution,lack a response
STSRHKKLMFKTEGP [p53],binding to HSP72 (sensorgram pattern),[2],progressive rise in signal observed over time
same,signal over bulk shift on IgG,[7],signal over bulk shift was not observed
YGSLPQKAQRPQDEN [MBP],inhibition of RNP binding to HSP72,"[8]; 400 μM peptide, MV RNP representing 1 nM N protein, maximal sensorgram response",18%
same,"level of inhibition of RNP-HSP72 binding, comparison",[8]; 400 mM (so in the source) MBP peptide vs 5 μM N peptide,comparable to that using only 5 μM N peptide
same,binding to HSP72 (sensorgram pattern),[2],"identical sensorgrams were obtained with 1 mM peptide solution and flow channels containing no ligand or flow channels containing either HSP72 or irrelevant protein (i.e., IgG) as ligand"
